Measurements from ChEMBL document CHEMBL1135750, “Phenoxyphenyl sulfone N-formylhydroxylamines (retrohydroxamates) as potent, selective, orally bioavailable matrix metalloproteinase inhibitors” (J Med Chem, 2002).
pIC50: −log10 of the molar value.

How the values were obtained:
Interstitial collagenase = target: T1, Interstitial collagenase (Homo sapiens, UniProt P03956); test: In vitro selective inhibition against matrix metalloprotease-1 (MMP-1) using a fluorimetric assay
T1 sequence (P03956 whole entry): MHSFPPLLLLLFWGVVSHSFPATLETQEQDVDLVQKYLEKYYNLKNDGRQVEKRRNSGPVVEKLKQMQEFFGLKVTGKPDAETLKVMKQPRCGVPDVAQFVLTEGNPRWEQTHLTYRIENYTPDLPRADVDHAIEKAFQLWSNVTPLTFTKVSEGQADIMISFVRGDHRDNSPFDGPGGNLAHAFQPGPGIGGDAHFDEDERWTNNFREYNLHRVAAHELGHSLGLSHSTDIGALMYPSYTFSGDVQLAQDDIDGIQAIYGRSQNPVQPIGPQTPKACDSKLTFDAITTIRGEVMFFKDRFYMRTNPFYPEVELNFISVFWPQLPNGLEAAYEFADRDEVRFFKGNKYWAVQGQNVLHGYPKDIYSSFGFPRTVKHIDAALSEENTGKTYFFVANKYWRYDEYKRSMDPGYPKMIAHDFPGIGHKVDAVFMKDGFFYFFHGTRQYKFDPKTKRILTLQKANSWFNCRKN

[1] = target: 72 kDa type IV collagenase (Homo sapiens, UniProt P08253); test: In vitro selective inhibition against matrix metalloprotease-2 (MMP-2) using fluorimetric assay
[2] = target: Matrix metalloproteinase-9 (Homo sapiens, UniProt P14780); test: In vitro selective inhibition against Matrix metalloprotease-9 (MMP-9) using fluorimetric assay
THP-1 = test: Selective inhibition of the cellular TNF alpha release from LPS-stimulated THP-1 cells; type: functional, cell-based; details: Homo sapiens
[3] = AUC in monkey; type: ADME; parameters: concentration or dose not given beside the values; details: simiiformes, plasma
[4] = Half life measured as t1/2 in hours after iv administration in cynomolgus monkey; type: ADME, organism-based, Macaca fascicularis; details: in vivo
[5] = Area under the curve (AUC) after 3 mg/kg peroral administration in cynomolgus monkey; type: ADME, organism-based, Macaca fascicularis; parameters: dose 3 mg/kg, route oral; details: in vivo, po
Method in brief: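 Single oral dose of 3 mpk in cynomolgus monkeys, two animals per compound. Oral exposure is reported as AUC in μM·h.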

Matrilysin = target: T2, Matrilysin (Homo sapiens, UniProt P09237); test: Inhibition of Matrix metalloprotease-7 (MMP-7) in fluorimetric assay
T2 sequence (P09237 whole entry): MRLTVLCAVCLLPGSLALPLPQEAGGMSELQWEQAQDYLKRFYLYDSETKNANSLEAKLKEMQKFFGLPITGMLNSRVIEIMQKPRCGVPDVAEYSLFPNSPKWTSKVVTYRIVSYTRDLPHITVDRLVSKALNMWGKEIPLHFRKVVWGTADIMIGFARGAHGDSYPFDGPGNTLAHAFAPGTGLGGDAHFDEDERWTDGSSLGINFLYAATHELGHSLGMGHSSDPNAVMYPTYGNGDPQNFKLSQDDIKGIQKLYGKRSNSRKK

Neutrophil collagenase = Neutrophil collagenase (Homo sapiens, UniProt P22894); test: Inhibition of Matrix metalloprotease-8 (MMP-8) in fluorimetric assay
Chain of Neutrophil collagenase (P22894 whole entry): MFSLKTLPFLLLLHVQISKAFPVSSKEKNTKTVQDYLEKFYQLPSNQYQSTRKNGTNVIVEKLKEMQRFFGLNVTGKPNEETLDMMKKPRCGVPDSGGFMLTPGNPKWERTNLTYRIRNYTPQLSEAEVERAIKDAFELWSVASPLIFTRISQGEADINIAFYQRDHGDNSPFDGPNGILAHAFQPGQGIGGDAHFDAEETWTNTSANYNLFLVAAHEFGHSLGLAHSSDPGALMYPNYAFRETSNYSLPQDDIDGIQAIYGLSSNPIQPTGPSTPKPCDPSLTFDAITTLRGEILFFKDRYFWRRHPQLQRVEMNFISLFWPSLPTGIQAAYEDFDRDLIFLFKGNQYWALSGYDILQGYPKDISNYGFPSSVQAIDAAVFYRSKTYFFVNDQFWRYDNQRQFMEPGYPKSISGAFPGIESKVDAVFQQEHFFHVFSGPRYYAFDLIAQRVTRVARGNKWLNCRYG

Chain of 72 kDa type IV collagenase (P08253 whole entry): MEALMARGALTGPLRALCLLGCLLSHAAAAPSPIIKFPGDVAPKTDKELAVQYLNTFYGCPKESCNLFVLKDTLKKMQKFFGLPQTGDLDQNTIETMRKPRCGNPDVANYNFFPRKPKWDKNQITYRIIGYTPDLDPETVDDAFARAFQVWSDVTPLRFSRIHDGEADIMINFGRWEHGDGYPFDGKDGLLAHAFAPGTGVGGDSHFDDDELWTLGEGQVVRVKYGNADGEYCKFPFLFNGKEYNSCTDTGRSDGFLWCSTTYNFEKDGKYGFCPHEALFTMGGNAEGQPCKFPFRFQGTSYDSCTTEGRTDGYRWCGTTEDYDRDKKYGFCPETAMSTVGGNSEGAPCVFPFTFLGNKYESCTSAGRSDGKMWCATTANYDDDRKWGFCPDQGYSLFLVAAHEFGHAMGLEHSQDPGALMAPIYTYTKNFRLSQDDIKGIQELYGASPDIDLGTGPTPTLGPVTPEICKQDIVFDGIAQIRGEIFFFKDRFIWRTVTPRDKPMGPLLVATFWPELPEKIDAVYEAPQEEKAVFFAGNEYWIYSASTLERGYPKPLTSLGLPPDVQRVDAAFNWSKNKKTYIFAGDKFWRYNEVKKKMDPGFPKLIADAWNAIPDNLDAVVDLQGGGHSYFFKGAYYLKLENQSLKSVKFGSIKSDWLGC
Chain of Matrix metalloproteinase-9 (P14780 whole entry): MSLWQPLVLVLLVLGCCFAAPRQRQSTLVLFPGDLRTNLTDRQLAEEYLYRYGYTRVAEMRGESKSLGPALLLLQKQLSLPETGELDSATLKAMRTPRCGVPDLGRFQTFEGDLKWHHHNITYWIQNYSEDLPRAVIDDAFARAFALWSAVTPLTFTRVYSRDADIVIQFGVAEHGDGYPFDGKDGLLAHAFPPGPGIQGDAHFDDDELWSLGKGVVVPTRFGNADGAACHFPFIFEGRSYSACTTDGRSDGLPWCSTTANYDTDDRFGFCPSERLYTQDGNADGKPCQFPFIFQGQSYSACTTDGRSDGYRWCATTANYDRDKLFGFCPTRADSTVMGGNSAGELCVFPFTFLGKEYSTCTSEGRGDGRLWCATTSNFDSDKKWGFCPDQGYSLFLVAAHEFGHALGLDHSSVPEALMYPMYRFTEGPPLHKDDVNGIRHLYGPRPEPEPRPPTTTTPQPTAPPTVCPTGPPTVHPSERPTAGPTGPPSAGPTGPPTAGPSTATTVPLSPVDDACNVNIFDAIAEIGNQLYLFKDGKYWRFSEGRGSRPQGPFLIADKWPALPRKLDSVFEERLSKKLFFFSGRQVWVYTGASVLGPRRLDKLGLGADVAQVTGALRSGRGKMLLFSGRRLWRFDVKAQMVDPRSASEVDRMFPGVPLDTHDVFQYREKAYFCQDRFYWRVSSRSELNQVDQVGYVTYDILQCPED

pIC50 (Interstitial collagenase)	pIC50 [1]	pIC50 [2]	pIC50 (THP-1)	AUC [3] [µM·h]	half-life [4] [min]	AUC [5] [µM·h]	pIC50 (Matrilysin)	pIC50 (Neutrophil collagenase)	SMILES
5.70	7.92	8.77	–	–	–	–	–	–	CN(CC(CS(=O)(=O)c1ccc(Oc2ccc(OC(F)(F)F)cc2)cc1)N(O)C=O)S(C)(=O)=O (configuration not stated)
–	–	–	5.68	–	–	–	–	–	CNC(=O)[C@@H](NC(=O)[C@H](CC(C)C)[C@H](O)C(=O)NO)C(C)(C)C
5.10	8.72	8.70	–	24	–	–	–	–	CS(=O)(=O)N1CCC[C@H]1[C@@H](CS(=O)(=O)c1ccc(Oc2ccc(OC(F)(F)F)cc2)cc1)N(O)C=O
< 4.30	8.72	8.96	–	21	1170	–	–	–	C[C@@H]1OC(C)(C)OC1[C@@H](CS(=O)(=O)c1ccc(Oc2ccc(OC(F)(F)F)cc2)cc1)N(O)C=O (some centres not stated)
< 4.30	9.38	8.70	–	–	–	28	–	–	O=CN(O)C(CS(=O)(=O)c1ccc(Oc2ccc(OC(F)(F)F)cc2)cc1)C1CCC2(CC1)OCCO2 (configuration not stated)
< 4.30	8.82	8.26	–	2	–	–	–	–	CC1(C)OCC(C[C@@H](CS(=O)(=O)c2ccc(Oc3ccc(OC(F)(F)F)cc3)cc2)N(O)C=O)O1 (some centres not stated)
< 4.30	8.59	8.70	–	–	516	–	–	–	O=CN(O)C(CCC(=O)N1CCOCC1)CS(=O)(=O)c1ccc(Oc2ccc(OC(F)(F)F)cc2)cc1 (configuration not stated)
5.00	9.04	8.85	–	11	–	–	–	–	Cn1ccc(=O)n(CC(CS(=O)(=O)c2ccc(Oc3ccc(OC(F)(F)F)cc3)cc2)N(O)C=O)c1=O (configuration not stated)
–	9.46	9.59	–	–	60	–	–	–	O=CN(O)C(CO)CS(=O)(=O)c1ccc(Oc2ccc(OC(F)(F)F)cc2)cc1 (configuration not stated)
< 4.30	8.13	8.39	–	–	–	–	–	–	O=CN(O)C(CS(=O)(=O)c1ccc(Oc2ccc(OC(F)(F)F)cc2)cc1)c1ccccc1 (configuration not stated)
7.44	9.47	8.39	–	–	66	–	–	–	CC1(C)NC(=O)N(CC(CS(=O)(=O)c2ccc(-c3ccc(C#N)cc3)cc2)N(O)C=O)C1=O (configuration not stated)
6.09	8.89	8.70	–	8	–	–	–	–	CC1(C)NC(=O)N(CC(CS(=O)(=O)c2ccc(Oc3ccc(OC(F)(F)F)cc3)cc2)N(O)C=O)C1=O (configuration not stated)
< 4.30	9.36	9.52	–	–	–	–	–	–	O=CN(O)C(COCCO)CS(=O)(=O)c1ccc(Oc2ccc(OC(F)(F)F)cc2)cc1 (configuration not stated)
5.18	10.01	8.14	–	4	–	–	–	–	CN(C)S(=O)(=O)CC(CS(=O)(=O)c1ccc(Oc2ccc(OC(F)(F)F)cc2)cc1)N(O)C=O (configuration not stated)
6.00	9.03	8.41	–	1	–	–	–	–	CC1(C)NC(=O)N(CC(CS(=O)(=O)c2ccc(Oc3ccc(C#N)cc3)cc2)N(O)C=O)C1=O (configuration not stated)
5.60	8.85	8.74	–	–	–	–	–	–	CN1C(=O)N(CC(CS(=O)(=O)c2ccc(Oc3ccc(C#N)cc3)cc2)N(O)C=O)C(=O)C1(C)C (configuration not stated)
< 4.30	8.62	9.05	–	–	–	–	–	–	COCC(CS(=O)(=O)c1ccc(Oc2ccc(OC(F)(F)F)cc2)cc1)N(O)C=O (configuration not stated)
< 4.30	8.77	8.66	–	1	–	–	–	–	O=CN(O)C(CS(=O)(=O)c1ccc(Oc2ccc(OC(F)(F)F)cc2)cc1)c1ccccn1 (configuration not stated)
5.17	8.44	8.01	–	–	–	–	–	–	O=CN(O)C(CSc1cccs1)CS(=O)(=O)c1ccc(Oc2ccc(OC(F)(F)F)cc2)cc1 (configuration not stated)
< 4.30	7.21	7.43	–	–	–	–	–	–	O=CN(O)C(CS(=O)(=O)c1ccc(Oc2ccc(OC(F)(F)F)cc2)cc1)c1ccc(C(F)(F)F)cc1 (configuration not stated)
< 4.30	8.02	7.92	–	–	–	–	–	–	Cn1c(C(CS(=O)(=O)c2ccc(Oc3ccc(OC(F)(F)F)cc3)cc2)N(O)C=O)cc2ccccc21 (configuration not stated)
< 4.30	9.21	9.49	–	26	–	–	–	–	O=CN(O)C(CS(=O)(=O)c1ccc(Oc2ccc(OC(F)(F)F)cc2)cc1)C1CCCO1 (configuration not stated)

pIC50 (Interstitial collagenase)	pIC50 [1]	pIC50 [2]	pIC50 (THP-1)	AUC [3] [µM·h]	half-life [4] [min]	AUC [5] [µM·h]	pIC50 (Matrilysin)	pIC50 (Neutrophil collagenase)	SMILES
6.55	9.14	8.85	–	13	702	–	–	–	CN1C(=O)N(CC(CS(=O)(=O)c2ccc(Oc3ccc(Cl)cc3)cc2)N(O)C=O)C(=O)C1(C)C (configuration not stated)
–	9.35	8.00	–	4	204	–	–	–	CC1(C)NC(=O)N(CC(CS(=O)(=O)c2ccc(-c3ccc(C(F)(F)F)cc3)cc2)N(O)C=O)C1=O (configuration not stated)
< 4.30	9.44	10.04	–	3	–	–	–	–	O=CN(O)C(CS(=O)(=O)c1ccc(Oc2ccc(OC(F)(F)F)cc2)cc1)[C@H](O)CO (some centres not stated)
< 4.30	9.24	8.77	–	10	84	–	–	–	O=CN(O)C(CCN1CCOCC1)CS(=O)(=O)c1ccc(Oc2ccc(OC(F)(F)F)cc2)cc1 (configuration not stated)
7.05	9.49	9.02	–	17	336	–	–	–	CC1(C)NC(=O)N(CC(CS(=O)(=O)c2ccc(Oc3ccc(Cl)cc3)cc2)N(O)C=O)C1=O (configuration not stated)
5.08	7.70	8.96	–	5	–	–	–	–	CCC1(CC)OCC([C@@H](CS(=O)(=O)c2ccc(Oc3ccc(OC(F)(F)F)cc3)cc2)N(O)C=O)O1 (some centres not stated)
7.11	9.46	9.04	–	–	30	–	–	–	CC1(C)NC(=O)N(CC(CS(=O)(=O)c2ccc(-c3cccc(CC#N)c3)cc2)N(O)C=O)C1=O (configuration not stated)
5.60	9.41	9.07	–	3	–	–	–	–	O=CN(O)C(CS(=O)(=O)c1ccc(Oc2ccc(OC(F)(F)F)cc2)cc1)CS(=O)(=O)N1CCOCC1 (configuration not stated)
5.28	8.89	9.05	–	3	132	–	–	–	CN(C)CC(CS(=O)(=O)c1ccc(Oc2ccc(OC(F)(F)F)cc2)cc1)N(O)C=O (configuration not stated)
6.62	8.62	8.21	–	–	–	–	–	–	CCCCOc1ccc(-c2ccc(S(=O)(=O)CC(CN3C(=O)NC(C)(C)C3=O)N(O)C=O)cc2)cc1 (configuration not stated)
7.09	9.07	9.47	–	5	–	–	–	–	CC1(C)NC(=O)N(CC(CS(=O)(=O)c2ccc(-c3ccc(OC(F)(F)F)cc3)cc2)N(O)C=O)C1=O (configuration not stated)
8.54	9.17	8.96	–	–	–	–	–	–	CSc1ccc(-c2ccc(S(=O)(=O)CC(CN3C(=O)NC(C)(C)C3=O)N(O)C=O)cc2)cc1 (configuration not stated)
< 4.30	8.55	9.31	–	8	114	–	–	–	O=CN(O)C(CS(=O)(=O)c1ccc(Oc2ccc(OC(F)(F)F)cc2)cc1)C(CO)CO (configuration not stated)
< 4.30	8.74	–	–	1	42	–	–	–	CN1C(=O)N(CC(CS(=O)(=O)c2ccc(Oc3ccc(OC(F)(F)F)cc3)cc2)N(O)C=O)C(=O)C1(C)C (configuration not stated)
< 4.30	9.48	9.10	–	41	–	–	–	–	CS(=O)(=O)N1CCN(CCC(CS(=O)(=O)c2ccc(Oc3ccc(OC(F)(F)F)cc3)cc2)N(O)C=O)CC1 (configuration not stated)
< 4.30	9.28	9.28	–	16	–	–	–	–	O=CN(O)C(CCc1ccc(C(=O)O)cc1)CS(=O)(=O)c1ccc(Oc2ccc(OC(F)(F)F)cc2)cc1 (configuration not stated)
< 4.30	7.47	9.01	–	–	–	–	–	–	COC(=O)c1ccc(CCC(CS(=O)(=O)c2ccc(Oc3ccc(OC(F)(F)F)cc3)cc2)N(O)C=O)cc1 (configuration not stated)
< 4.30	8.20	8.64	–	–	–	–	–	–	CC1(C)OC[C@@H]([C@@H](CS(=O)(=O)c2ccc(Oc3ccc(OC(F)(F)F)cc3)cc2)N(O)C=O)O1 (stereo in doubt; 19v)
< 4.30	7.60	8.85	–	–	–	–	–	–	CC1(C)OC[C@H]([C@@H](CS(=O)(=O)c2ccc(Oc3ccc(OC(F)(F)F)cc3)cc2)N(O)C=O)O1 (stereo in doubt; 19w)
< 4.30	6.59	6.32	–	–	–	–	–	–	CC1(C)OC[C@@H]([C@@H](CS(=O)(=O)c2ccc(Oc3ccc(OC(F)(F)F)cc3)cc2)N(O)C=O)O1 (stereo in doubt; 19x)
–	–	–	5.07	–	–	–	7.14	9.27	CC1(C)SCCN(S(=O)(=O)c2ccc(Oc3ccncc3)cc2)[C@H]1C(=O)NO [PRINOMASTAT]
< 5.30	7.96	6.52	–	–	–	–	–	–	O=C(C[C@H](CSc1ccccc1)C(=O)O)c1ccc(-c2ccc(Cl)cc2)cc1 [TANOMASTAT]
